Series [1] deals with Mus musculus. Put plainly: In vivo inhibition of BTK autophosphorylation at Y223 in human TMD8 cells xenografted in CB17 SCID nude mouse at 15 mg/kg, […] by Western blot method. The series is classed as functional, organism-based. For orientation: In xenograft studies the graft and the host belong to different species.
Series [2] deals with TMD8. Put plainly: Cell cycle arrest in human TMD8 cells assessed as accumulation at S phase at 10 nM after 48 hrs by propidium iodide staining-based flow cytometric method (reference value: 34.15%). The series is classed as functional. Background: A flow cytometer gives signals particle by particle.
A short description of series [3]: Drug metabolism in rat liver microsomes assessed as (S)-N-(4-amino-5-(4-(4-hydroxyphenoxy)phenyl)-6-methylene-7,8-dihydro-6H-pyrimido[5,4-b]pyrrolizin-7-yl)acrylamide formation after 3 hrs. It is filed as ADME, microsome. (In general: Microsomes from liver hold many membrane-bound enzymes, among them those of drug oxidation.)
A further series addresses Ephrin type-A receptor 2 (Homo sapiens, UniProt P29317). Put plainly: Inhibition of recombinant human EPHA2 using Poly(Glu, Tyr) 4:1 as substrate after 1 hr by ELISA.
For series [4], the system named is Rattus norvegicus. Description: AUC (0 to infinity) in rat at 3 mg/kg, po. It is filed as ADME, organism-based. Particulars: in vivo. More on the design: dose 3 mg/kg, time infinity, route oral. An outline of the steps: (§1)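 Rats dosed orally at 3 mg/kg; vehicle DMSO, Tween 80, normal saline; values are the average of three determinations.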
Series [5] concerns Mus musculus. Description: Toxicity in CB17 SCID nude mouse xenografted with human TMD8 cells assessed as change in body weight at 15 mg/kg, po qd administered for 13 consecutive days measured during compound dosing up to day 17 post dose. The series is classed as organism-based. Particulars: in vivo.
Series [6] has as its system TMD8. Description: Antiproliferative activity against human TMD8 cells xenografted in CB17 SCID nude mouse assessed as decrease in Ki-67 expression at 15 mg/kg, […] by […] immunohistochemical analysis. It is filed as functional, organism-based.
Series [7] has as its target T1, Receptor-type tyrosine-protein kinase FLT3 (Homo sapiens, UniProt P36888).
T1 sequence (P36888 whole entry): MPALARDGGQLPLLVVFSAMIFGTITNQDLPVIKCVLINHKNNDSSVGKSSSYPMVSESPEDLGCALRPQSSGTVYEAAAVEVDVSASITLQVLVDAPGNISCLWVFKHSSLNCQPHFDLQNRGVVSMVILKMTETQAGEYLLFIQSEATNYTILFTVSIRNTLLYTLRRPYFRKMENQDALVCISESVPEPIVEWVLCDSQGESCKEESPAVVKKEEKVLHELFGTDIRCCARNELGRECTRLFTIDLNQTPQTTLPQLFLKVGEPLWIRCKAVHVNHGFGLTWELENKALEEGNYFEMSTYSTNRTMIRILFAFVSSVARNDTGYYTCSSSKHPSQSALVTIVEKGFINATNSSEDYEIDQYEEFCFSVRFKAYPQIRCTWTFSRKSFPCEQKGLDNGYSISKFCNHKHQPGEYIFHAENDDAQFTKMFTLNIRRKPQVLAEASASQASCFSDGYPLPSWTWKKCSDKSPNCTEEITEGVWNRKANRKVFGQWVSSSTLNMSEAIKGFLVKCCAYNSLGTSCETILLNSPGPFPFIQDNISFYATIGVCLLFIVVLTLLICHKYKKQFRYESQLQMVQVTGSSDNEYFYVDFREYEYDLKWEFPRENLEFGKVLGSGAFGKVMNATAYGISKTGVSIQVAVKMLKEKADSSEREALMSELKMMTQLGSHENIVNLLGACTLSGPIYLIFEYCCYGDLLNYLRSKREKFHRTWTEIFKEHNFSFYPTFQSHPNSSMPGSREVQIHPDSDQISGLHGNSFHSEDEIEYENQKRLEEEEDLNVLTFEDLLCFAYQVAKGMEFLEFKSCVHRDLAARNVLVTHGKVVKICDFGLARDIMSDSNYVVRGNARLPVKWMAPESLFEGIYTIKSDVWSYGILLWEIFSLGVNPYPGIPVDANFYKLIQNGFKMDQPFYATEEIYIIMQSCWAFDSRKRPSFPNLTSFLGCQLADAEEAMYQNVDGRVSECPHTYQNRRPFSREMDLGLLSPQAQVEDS
Description: Inhibition of recombinant human FLT3 using Poly(Glu, Tyr) 4:1 as substrate after 1 hr by ELISA. An outline of the steps: (§2)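 Kinase activity was measured by ELISA on wells precoated with 20 µg/mL poly(Glu,Tyr) 4:1. Enzyme was incubated with compound in 50 mM HEPES pH 7.4, 20 mM MgCl2, 0.1 mM MnCl2, 0.2 mM Na3VO4, 1 mM DTT with 5 µM ATP at 37 °C for 1 h. Phosphotyrosine was detected with PY99 antibody, HRP secondary and OPD, read at A492. IC50 is the mean of duplicates.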

Series [8] has as its system Rattus norvegicus. Description: Volume of distribution at steady state in rat at 1 mg/kg, iv. The series is classed as ADME, organism-based. Particulars: in vivo. A digest of the protocol: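 Rats were given compound at 1 mg/kg iv or 3 mg/kg po. Vehicle was DMSO, Tween 80 and normal saline. Values are the average of three determinations.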
Series [9] concerns the target T2, Tyrosine-protein kinase BTK (Homo sapiens, UniProt Q06187). Put plainly: Inhibition of recombinant human BTK using Poly(Glu, Tyr) 4:1 as substrate after 1 hr by ELISA.
Series [10] is described as follows: Cmax in rat at 3 mg/kg, po. It is filed as ADME, organism-based. Set-up: dose 3 mg/kg, route oral. The conditions noted are these: in vivo. An outline of the steps: as §1
A short description of series [11]: Drug metabolism in human liver microsomes assessed as (S)-N-(4-amino-5-(4-hydroxyphenyl)-6-methylene-7,8-dihydro-6H-pyrimido[5,4-b]pyrrolizin-7-yl)acrylamide formation after 3 hrs. It is filed as ADME, microsome.
The target of series [12] is T2, Tyrosine-protein kinase BTK. The conditions noted are these: TMD8, 1 to 100 nM.
Series [13] deals with Macrophage colony-stimulating factor 1 receptor (Homo sapiens, UniProt P07333). Put plainly: Inhibition of recombinant human CSF1R using Poly(Glu, Tyr) 4:1 as substrate after 1 hr by ELISA. An outline of the steps:
as §2

The subject of series [14] is TMD8. Description: Cell cycle arrest in human TMD8 cells assessed as accumulation at G1 phase at 10 nM after 48 hrs by propidium iodide staining-based flow cytometric method (reference value: 51.33%). The series is classed as functional.
In series [15] the test system is TMD8. Description: Cell cycle arrest in human TMD8 cells assessed as accumulation at G1 phase at 1 nM after 48 hrs by propidium iodide staining-based flow cytometric method (reference value: 51.33%). It is filed as functional.

Active and inactive are the calls of the source. The rule behind the calls is not given here.

What is called IC50 is the concentration that gives 50% inhibition. Broadly, the AUC is concentration integrated over time. A higher AUC goes with high exposure. The term Vdss denotes the apparent volume that relates the amount in the body to the concentration in plasma or blood. Read a high Vdss as extensive tissue distribution. For orientation: Cmax means the maximum level reached in the sampled fluid or tissue.

T2 sequence (Q06187 whole entry): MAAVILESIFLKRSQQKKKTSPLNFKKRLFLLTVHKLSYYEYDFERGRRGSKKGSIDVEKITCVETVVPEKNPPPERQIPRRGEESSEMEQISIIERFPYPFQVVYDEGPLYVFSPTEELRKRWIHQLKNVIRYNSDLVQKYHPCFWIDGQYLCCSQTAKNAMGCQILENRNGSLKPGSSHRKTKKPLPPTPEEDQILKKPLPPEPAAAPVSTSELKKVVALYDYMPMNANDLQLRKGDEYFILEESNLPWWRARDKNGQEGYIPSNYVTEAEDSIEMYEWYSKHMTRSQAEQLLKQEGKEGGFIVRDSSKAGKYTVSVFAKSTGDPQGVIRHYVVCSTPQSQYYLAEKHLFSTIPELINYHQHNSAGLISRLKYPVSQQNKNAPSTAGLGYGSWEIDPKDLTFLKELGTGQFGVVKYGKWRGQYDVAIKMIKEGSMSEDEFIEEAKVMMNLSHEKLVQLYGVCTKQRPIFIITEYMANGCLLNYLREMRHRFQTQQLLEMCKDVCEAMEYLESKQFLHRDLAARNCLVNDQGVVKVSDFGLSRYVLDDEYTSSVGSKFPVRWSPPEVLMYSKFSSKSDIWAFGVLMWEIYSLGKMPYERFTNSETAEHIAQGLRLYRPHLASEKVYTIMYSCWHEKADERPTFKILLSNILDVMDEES
Chain of Macrophage colony-stimulating factor 1 receptor (P07333 whole entry): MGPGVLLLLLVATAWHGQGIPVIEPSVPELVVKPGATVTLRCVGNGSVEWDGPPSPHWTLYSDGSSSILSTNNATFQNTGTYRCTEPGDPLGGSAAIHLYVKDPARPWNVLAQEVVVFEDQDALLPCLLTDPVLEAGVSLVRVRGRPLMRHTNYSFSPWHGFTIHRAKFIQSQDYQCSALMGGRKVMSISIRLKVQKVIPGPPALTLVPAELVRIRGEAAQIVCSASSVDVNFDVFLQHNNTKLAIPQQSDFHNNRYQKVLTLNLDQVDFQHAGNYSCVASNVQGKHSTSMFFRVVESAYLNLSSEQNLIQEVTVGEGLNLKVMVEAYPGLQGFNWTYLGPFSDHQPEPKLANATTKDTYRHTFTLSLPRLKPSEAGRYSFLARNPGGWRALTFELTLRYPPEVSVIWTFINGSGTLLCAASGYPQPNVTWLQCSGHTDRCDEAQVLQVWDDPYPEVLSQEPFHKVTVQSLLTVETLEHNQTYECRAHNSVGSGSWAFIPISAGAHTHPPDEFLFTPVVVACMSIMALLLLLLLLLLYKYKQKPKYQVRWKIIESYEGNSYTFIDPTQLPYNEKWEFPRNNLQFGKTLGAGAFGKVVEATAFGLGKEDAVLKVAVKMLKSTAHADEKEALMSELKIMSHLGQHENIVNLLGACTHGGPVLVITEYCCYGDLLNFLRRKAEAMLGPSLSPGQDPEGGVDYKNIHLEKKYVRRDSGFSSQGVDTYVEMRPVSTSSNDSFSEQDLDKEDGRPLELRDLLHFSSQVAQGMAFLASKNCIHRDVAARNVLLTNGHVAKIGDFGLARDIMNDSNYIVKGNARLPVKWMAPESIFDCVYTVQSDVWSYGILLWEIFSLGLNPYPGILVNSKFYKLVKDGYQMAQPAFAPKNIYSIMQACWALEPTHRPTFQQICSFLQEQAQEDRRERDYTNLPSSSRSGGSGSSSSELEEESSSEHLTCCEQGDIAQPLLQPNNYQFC
Chain of Ephrin type-A receptor 2 (P29317 whole entry): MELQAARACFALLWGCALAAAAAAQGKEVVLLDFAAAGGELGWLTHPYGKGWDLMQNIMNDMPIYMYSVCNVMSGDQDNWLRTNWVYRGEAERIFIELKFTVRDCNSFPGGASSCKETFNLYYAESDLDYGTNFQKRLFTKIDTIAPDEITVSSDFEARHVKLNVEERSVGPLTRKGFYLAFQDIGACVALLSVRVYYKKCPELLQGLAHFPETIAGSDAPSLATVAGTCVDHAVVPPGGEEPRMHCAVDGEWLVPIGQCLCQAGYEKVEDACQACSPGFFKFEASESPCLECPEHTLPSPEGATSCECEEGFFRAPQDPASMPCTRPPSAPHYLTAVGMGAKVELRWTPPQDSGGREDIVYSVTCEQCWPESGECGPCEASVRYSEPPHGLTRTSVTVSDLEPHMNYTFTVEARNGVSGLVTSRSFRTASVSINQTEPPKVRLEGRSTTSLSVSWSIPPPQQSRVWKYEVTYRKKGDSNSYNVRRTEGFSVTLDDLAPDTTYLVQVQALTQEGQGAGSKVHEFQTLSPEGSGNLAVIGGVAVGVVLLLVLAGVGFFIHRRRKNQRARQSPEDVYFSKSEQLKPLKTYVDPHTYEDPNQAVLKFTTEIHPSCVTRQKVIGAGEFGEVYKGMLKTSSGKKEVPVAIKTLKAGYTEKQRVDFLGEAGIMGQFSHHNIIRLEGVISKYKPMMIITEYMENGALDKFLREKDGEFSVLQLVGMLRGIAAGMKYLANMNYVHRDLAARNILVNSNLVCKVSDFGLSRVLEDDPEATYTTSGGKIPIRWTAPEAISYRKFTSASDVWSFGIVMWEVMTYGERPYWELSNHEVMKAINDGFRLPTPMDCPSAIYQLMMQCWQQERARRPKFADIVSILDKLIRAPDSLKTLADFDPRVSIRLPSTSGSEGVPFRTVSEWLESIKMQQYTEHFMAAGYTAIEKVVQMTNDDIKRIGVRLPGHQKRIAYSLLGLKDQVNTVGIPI

Take `C=CC(=O)N[C@@H]1Cn2c(c(-c3ccc(Oc4ccccc4)cc3)c3c(N)ncnc32)C1=C`: the inhibition result (in the series on Mus musculus [1]; in series [12]) was “Active” throughout. For the same compound, the Activity with TMD8 [2] is 12.56%; with Mus musculus [5] it was “Non-Toxic”; with TMD8 [14], 76.32%; in the series on TMD8 [15], 57.41%. Moreover, the Drug metabolism result in series [3] and in [11] was “Metabolite_Detected” throughout. Besides, the IC50 on Ephrin type-A receptor 2 was over 1000 nM; in series [7], 55 nM; in series [9], 0.4 nM; in [13] it was over 1000 nM. Besides, the AUC in the series with Rattus norvegicus [4] amounted to 211 ng·h/mL. In addition, the outcome in the series with TMD8 [6] was Active. This compound returned a Vdss with Rattus norvegicus [8] of 1.3 L/kg. Also, the peak level in series [10] (Cmax) was 223 ng/mL.

These data come from ChEMBL document CHEMBL4184325, “Discovery of 4,7-Diamino-5-(4-phenoxyphenyl)-6-methylene-pyrimido[5,4- b]pyrrolizines as Novel Bruton's Tyrosine Kinase Inhibitors” (J Med Chem, 2018).
